These results are taken from ChEMBL document CHEMBL1134269, “Structure-affinity relationships of a unique nicotinic ligand: N(1)-dimethyl-N(4)-phenylpiperazinium iodide (DMPP)” (J Med Chem, 2001).

pKi: −log10 of the molar value.

Assay [1] deals with Neuronal acetylcholine receptor; alpha4/beta2 (Rattus norvegicus, UniProt P09483+P12390). Kind of assay: Binding affinity against nicotinic receptors from rat brain using [3H]cytisine as radioligand. An outline of the steps:
(§1)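 Rat brain homogenate membranes (15 mg wet tissue) in 50 mmol Tris-HCl, pH 7.4 at 2 °C, with NaCl, KCl, MgCl₂ and CaCl₂. Incubated 75 min at 2 °C with 2 nmol [³H]-cytisine. Separated by GF/C filtration. Nonspecific binding defined with […] (–)-nicotine bitartrate. Ki calculated by Cheng-Prusoff using Kd 1.5 nmol.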

Assay [2] is described as follows: Compound was evaluated for pKi. Put shortly:
as §1

Assay [3] concerns the target Neuronal acetylcholine receptor subunit alpha-7 (Rattus norvegicus, UniProt Q05941). The assay is described as follows: compound was evaluated for pKi.
Assay [4] relates to Mus musculus. Kind of assay: Effect(%) respect to that of 5 ug/kg of morphine injected intracerebroventricularly. It is filed as functional. An outline of the steps:
(§2)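 Mouse hot-plate test with compounds given icv. Minimum analgesic dose recorded; efficacy expressed relative to 5 μg morphine icv. Nicotinic origin of analgesia tested by reversal with mecamylamine 2 mg/kg i.p.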

Assay [5] deals with Mus musculus. Kind of assay: Minimal analgesic dose of compound injected intracerebroventricularly. The assay is classed as functional. An outline of the steps:
as §2

Chain of Neuronal acetylcholine receptor; alpha4/beta2 (P09483 whole entry): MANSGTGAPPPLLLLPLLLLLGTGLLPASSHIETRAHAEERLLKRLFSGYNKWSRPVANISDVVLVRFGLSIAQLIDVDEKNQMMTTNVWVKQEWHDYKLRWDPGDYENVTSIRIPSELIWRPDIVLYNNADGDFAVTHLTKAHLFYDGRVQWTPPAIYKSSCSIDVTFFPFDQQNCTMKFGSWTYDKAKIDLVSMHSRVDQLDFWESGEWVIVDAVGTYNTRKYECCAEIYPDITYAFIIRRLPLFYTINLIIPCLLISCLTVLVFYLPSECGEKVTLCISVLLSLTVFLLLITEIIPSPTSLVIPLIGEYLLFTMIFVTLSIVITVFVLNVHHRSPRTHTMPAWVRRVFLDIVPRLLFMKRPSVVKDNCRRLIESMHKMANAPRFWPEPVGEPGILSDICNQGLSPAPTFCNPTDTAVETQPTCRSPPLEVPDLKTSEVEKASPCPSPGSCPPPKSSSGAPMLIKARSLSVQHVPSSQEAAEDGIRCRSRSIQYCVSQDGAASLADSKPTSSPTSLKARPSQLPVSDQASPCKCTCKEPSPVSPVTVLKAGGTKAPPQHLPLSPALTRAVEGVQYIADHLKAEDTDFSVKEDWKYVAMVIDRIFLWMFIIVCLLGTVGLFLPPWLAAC
Chain of Neuronal acetylcholine receptor; alpha4/beta2 (P12390 whole entry): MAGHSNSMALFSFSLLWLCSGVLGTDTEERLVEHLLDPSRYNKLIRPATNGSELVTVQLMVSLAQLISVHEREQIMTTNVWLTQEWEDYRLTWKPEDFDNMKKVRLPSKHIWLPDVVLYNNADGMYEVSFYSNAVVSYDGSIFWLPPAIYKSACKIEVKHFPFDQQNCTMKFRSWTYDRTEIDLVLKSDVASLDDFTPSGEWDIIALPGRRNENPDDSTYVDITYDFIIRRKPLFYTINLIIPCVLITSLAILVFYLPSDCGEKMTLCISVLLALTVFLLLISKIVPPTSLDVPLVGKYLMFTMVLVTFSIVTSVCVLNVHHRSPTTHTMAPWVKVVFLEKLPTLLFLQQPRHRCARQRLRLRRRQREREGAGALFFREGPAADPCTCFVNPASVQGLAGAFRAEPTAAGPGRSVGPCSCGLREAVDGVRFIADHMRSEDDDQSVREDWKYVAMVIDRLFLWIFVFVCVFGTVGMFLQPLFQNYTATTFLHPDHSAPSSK
Chain of Neuronal acetylcholine receptor subunit alpha-7 (Q05941 whole entry): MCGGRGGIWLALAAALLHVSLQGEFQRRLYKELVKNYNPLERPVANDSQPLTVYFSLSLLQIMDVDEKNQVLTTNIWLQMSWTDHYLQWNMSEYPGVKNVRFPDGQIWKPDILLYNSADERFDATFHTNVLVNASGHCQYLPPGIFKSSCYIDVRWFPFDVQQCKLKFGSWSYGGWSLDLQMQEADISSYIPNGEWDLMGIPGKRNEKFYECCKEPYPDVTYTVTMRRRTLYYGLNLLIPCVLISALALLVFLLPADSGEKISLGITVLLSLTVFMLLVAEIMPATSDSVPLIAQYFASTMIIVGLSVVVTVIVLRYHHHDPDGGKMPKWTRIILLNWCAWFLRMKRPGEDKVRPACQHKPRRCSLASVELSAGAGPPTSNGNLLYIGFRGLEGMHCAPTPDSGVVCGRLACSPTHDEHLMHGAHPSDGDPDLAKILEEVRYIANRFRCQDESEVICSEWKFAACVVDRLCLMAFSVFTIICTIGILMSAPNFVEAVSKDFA

`C[N+]1(C)CCN(c2ccc3c(c2)OCO3)CC1.[I-]`: in assay [1], the pKi was 6.17. For the same compound, the “Log Ki” value in assay [2] is recorded as -6.17.
As to `CN1CCN(C2=CC(=O)CC2)CC1`, the pKi in assay [1] was below 5.00.
For `CC(=O)Oc1cccc(N2CCN(C)CC2)c1`, the pKi in assay [1] and in assay [3] was 6.10 each time.
Regarding `Fc1ccc(N2CCNCC2)cc1`, in assay [1], the pKi is below 5.00.
In assay [1], `CN1CCN(c2ccc([N+](=O)[O-])cc2)CC1` showed a pKi below 5.00.
Take `O=C(O)C(=O)O.c1cncc(N2CCNCC2)c1`: the pKi in assay [1] is 7.05. In assay [4], this compound had an Efficacy of 51.1%. Also, the “Log Ki” value in assay [2] is reported as -7.05. In assay [5], this compound yielded a M.A.D of 50 µg/kg.
In turn, `CN1CC=C(c2cccnc2)CC1.Cl` returned an Efficacy in assay [4] of 36.5%. Further, the M.A.D in assay [5] amounted to 1 µg/kg.
For `CN1CCN(c2ccc(O)cc2)CC1`, in assay [1], the pKi is below 5.00.
As for `Cc1ccccc1N1CCN(C)CC1`, the pKi in assay [1] is below 5.00.
On the same count and under the same terms, in the case of `CN1CCN(c2cccc(C(F)(F)F)c2)CC1` it was below 5.00; in that of `Fc1cccc(N2CCNCC2)c1`, below 5.00; in that of `O=[N+]([O-])c1cccc(N2CCNCC2)c1`, below 5.00.
Same read-out and setting: for `CN1CCN(c2ccc3c(c2)OCO3)CC1` the value was below 5.00; for `CC(=O)c1ccc(N2CCN(C)CC2)cc1`, below 5.00; for `CN1CCC(c2ccccc2)CC1`, below 5.00.
Same read-out and setting: for `CN1CCN(c2cccc(Cl)c2)CC1` the value was below 5.00.
With `Cc1cccc(N2CCN(C)CC2)c1`, in assay [1], the pKi was below 5.00.
In assay [1], `CN1CCN(c2cccnn2)CC1.O=C(O)C(=O)O` had a pKi of 6.41. Besides, the “Log Ki” value in assay [2] is -6.41.
As to `CN1CCN(C2=CC(=O)CCC2)CC1`, the pKi in assay [1] was below 5.00.
The compound `CN1CCN(c2cccc(N)c2)CC1` gave a pKi in assay [1] of 6.74. Also, in assay [2], the “Log Ki” value is listed as -6.74.
`c1cc(N2CCNCC2)ccn1` had a pKi in assay [1] below 5.00.
The compound `CN1CC=C(c2ccccc2)CC1` showed a pKi in assay [1] below 5.00.
On the same count and under the same terms, in the case of `CN1CCN(c2ccc(N)cc2)CC1` it was below 5.00; in that of `CN1CCN(c2ccc(F)cc2)CC1`, below 5.00; in that of `CN1CCN(c2cccc(O)c2)CC1`, below 5.00.
The same measure, in the same setting: in the case of `c1cc2c(cc1N1CCNCC1)OCO2` it was below 5.00.
Consider `CC(=O)Nc1cccc(N2CCN(C)CC2)c1`, for which, in assay [1], the pKi is below 5.00.
On the same count and under the same terms, for `CN1CCN(c2cccc(C#N)c2)CC1` the value was below 5.00; for `FC(F)(F)c1cccc(N2CCNCC2)c1`, below 5.00.
Still for that read-out and setting: for `CC(=O)c1ccc(N2CCNCC2)cc1` the value was below 5.00.
Regarding `CN1CCN(c2cccc(F)c2)CC1.O=C(O)C(=O)O`, the pKi in assay [1] was 5.19. In addition, the “Log Ki” value in assay [2] is -5.19.

A word on the pKi: it is the Ki on a negative log10 scale, so that one unit is a factor of ten. High values mean a low Ki, low ones a high Ki.
